Active and inactive are the calls of the source. The rule behind the calls is not given here.
Legend:
[1] = molecular target: T1, Luciferin 4-monooxygenase (Photinus pyralis, UniProt P08659); assay: Inhibition of Photinus pyralis luciferase by Easy lite assay
How it was run: (§1)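 Detection by 2 µL of EasyLite or Kinase-Glo reagent (Kinase-Glo containing P. pennsylvanica luciferase). 1536-well luminescence. 16 two-fold concentrations, duplicate wells, repeated on two or three days.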

[2] = molecular target: T1, Luciferin 4-monooxygenase; assay: (§2) Inhibition of Photinus pyralis luciferase by Steady-Glo reporter gene assay
How it was run: (§3)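 5 nM purified P. pyralis luciferase in SteadyGlo or BrightGlo reporter-gene reagent; no extra ATP or D-luciferin added. 1536-well luminescence. Curves from 16 two-fold concentrations in duplicate, repeated on two or three separate days.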

[3] = molecular target: T1, Luciferin 4-monooxygenase; assay: Inhibition of Photinus pyralis luciferase
[4] = Inhibition of Renilla reniformis luciferase
[5] = molecular target: T1, Luciferin 4-monooxygenase; assay: Inhibition of Photinus pyralis luciferase by PK-Light assay
[6] = molecular target: T1, Luciferin 4-monooxygenase; assay: (§4) Inhibition of Photinus pyralis luciferase by BrightGlo reporter gene assay; how it was run: as §3
[7] = molecular target: T2, Luciferin 4-monooxygenase (Photuris pensylvanica, UniProt Q27757); assay: (§5) Inhibition of luciferase Photuris pennsylvanica by Promega Kinase-Glo assay; how it was run: as §1
T2 sequence (Q27757 whole entry): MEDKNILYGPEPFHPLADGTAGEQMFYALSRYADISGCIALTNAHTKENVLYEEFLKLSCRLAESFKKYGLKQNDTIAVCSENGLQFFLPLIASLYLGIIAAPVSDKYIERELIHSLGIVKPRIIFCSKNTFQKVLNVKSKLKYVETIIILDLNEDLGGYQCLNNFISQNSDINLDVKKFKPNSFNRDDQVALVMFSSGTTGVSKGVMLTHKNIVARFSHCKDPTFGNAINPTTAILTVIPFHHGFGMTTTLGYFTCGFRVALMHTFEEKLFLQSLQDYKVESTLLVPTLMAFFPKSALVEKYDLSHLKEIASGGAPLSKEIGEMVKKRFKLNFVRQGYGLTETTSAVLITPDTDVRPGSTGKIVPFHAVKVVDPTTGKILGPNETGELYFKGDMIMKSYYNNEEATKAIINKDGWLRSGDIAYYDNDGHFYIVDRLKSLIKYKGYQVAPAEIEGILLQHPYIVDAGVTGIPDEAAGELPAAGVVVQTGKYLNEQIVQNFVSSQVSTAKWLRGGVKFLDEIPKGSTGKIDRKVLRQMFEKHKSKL

[8] = molecular target: Luciferin 4-monooxygenase (Photinus pyralis) (UniProt P08659); assay: Inhibition of Photinus pyralis luciferase at 0.04 uM
[9] = molecular target: T3, Luciferin 4-monooxygenase (Photuris pensylvanica) (UniProt Q27757); assay: Inhibition of Photuris pennsylvanica luciferase at 57 uM by Promega Kinase-Glo assay
T3 sequence (whole entry): T2 sequence (Q27757 whole entry)

[10] = molecular target: T3, Luciferin 4-monooxygenase (Photuris pensylvanica); assay: as §5; how it was run: as §1
[11] = molecular target: Luciferin 4-monooxygenase (Photinus pyralis) (UniProt P08659); assay: as §2; how it was run: as §3
[12] = molecular target: Luciferin 4-monooxygenase (Photinus pyralis) (UniProt P08659); assay: as §4; how it was run: as §3

Luciferin 4-monooxygenase (Photinus pyralis), sequence (P08659 whole entry): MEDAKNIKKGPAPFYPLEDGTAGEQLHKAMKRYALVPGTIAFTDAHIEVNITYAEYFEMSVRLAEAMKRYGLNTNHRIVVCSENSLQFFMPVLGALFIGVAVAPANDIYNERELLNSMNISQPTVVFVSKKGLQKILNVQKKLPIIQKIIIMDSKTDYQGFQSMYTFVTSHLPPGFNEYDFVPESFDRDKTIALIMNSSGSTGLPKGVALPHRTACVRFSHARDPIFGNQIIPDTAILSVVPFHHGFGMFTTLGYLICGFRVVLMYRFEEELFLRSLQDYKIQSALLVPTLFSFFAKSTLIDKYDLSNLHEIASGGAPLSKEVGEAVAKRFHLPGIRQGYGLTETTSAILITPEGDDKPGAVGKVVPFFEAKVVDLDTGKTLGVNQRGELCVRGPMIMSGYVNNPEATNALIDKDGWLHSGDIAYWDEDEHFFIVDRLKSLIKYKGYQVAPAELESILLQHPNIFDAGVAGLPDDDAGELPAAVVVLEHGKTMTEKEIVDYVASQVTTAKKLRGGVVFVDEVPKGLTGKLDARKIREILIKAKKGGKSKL
T1 sequence (P08659 whole entry): as above

Structure (SMILES)	IC50 [1] [nM]	IC50 [2] [nM]	IC50 [3] [nM]	IC50 [4] [nM]	IC50 [5] [nM]	IC50 [6] [nM]	IC50 [7] [nM]	inhibition [8] [%]	Activity [9]	Activity [10]	Activity [11]	Activity [12]
Clc1cccc(-c2nc(-c3ccccn3)no2)c1	700	1500	500	> 50000	2100	1200	7400					
O=c1cc(-c2ccccc2O)oc2ccc3ccccc3c12	200	60	50		700	90	14000					
Brc1ccc(-c2nc(-c3ccccn3)no2)o1	5100	2600	3200		13000	12000	12000					
CCN(CC)c1ccc2cc(-c3nc4ccccc4[nH]3)c(=O)oc2c1	14000	120	240	5300	380	400	16000	100				
Cc1ccc(C(=O)Nc2nc3ccc(S(C)(=O)=O)cc3s2)s1	3200	10000	1100		5400	13300			inactive	inactive		
Cc1ccc(-c2nc(-c3ccccc3)no2)c(Cl)c1	400	160	150		500	300	10500					
CS(=O)(=O)c1ccc2nc(NC(=O)c3cccs3)sc2c1	1300	2500	1100		6100	3200	9500					
O=C(/C=C\Nc1ccc(F)cc1)c1ccco1	1100	4000	1000		3600	3600	14200					
Cc1ccc(-c2cc(C(=O)N3CCN(c4ncccn4)CC3)c3ccccc3n2)cc1				> 25000							inactive	inactive
Cc1ccc(C(=O)Cn2c3c(sc2=N)CCCC3)cc1	1800	2800	320		1100	600				inactive		
COc1ccc(C(=O)Nc2ccc(C)cn2)c(OC)c1	280	500	80		250	200	14200					
Cc1ccc(-c2nc(-c3ccccn3)no2)cc1Cl	800	1600	220		2100	1400	22000					
O=c1c2ccccc2cnn1-c1nc2ccccc2s1	150	600	300		200	700	5100					
CCOc1ccc2nc(NC(=O)Nc3cccs3)sc2c1	2100	12000	600		1450	11300				inactive		
Clc1cccc(/C=N\C=N\c2cccc(Cl)c2)c1	11400		4500	> 50000	7800					inactive	inactive	inactive
O=C(/C=C\Nc1cccc(F)c1)c1ccc2c(c1)OCO2	1200	900	300		1200	1900	> 50000					
Cc1ccc(-c2noc(-c3ccccc3Br)n2)cc1	2300	11000	1000		3300	12000				inactive		
Clc1ccc(-c2nc(-c3ccccn3)no2)cc1Cl	1900	3300	840		4100	3900	19000					
COc1cccc(-c2cc(=O)c3ccccc3o2)c1N	11000	> 100000	6200		6400	60000				inactive		
O=C(/C=C\Nc1ccccc1Br)c1ccccn1	170	200	80	> 50000	170	80	10000					
CCOc1ccc(NC(=O)c2ccccc2OC)cc1	1500	> 50000	600		2800	8300				inactive		
